Test results reported in ChEMBL document CHEMBL1147722, “Discovery of proline sulfonamides as potent and selective hepatitis C virus NS5b polymerase inhibitors. Evidence for a new NS5b polymerase binding site” (J Med Chem, 2006).

Legend:
[1] = molecular target: RNA-directed RNA polymerase (Hepacivirus hominis, UniProt O39930); experiment: Inhibition of HCV NS5B RNA dependent RNA polymerase
[2] = molecular target: NS3 (Hepatitis C virus, UniProt A3EZJ3); experiment: Inhibition of HCV helicase; parameters: species or system Hepacivirus hominis
Sequence of NS3 (A3EZJ3 whole entry): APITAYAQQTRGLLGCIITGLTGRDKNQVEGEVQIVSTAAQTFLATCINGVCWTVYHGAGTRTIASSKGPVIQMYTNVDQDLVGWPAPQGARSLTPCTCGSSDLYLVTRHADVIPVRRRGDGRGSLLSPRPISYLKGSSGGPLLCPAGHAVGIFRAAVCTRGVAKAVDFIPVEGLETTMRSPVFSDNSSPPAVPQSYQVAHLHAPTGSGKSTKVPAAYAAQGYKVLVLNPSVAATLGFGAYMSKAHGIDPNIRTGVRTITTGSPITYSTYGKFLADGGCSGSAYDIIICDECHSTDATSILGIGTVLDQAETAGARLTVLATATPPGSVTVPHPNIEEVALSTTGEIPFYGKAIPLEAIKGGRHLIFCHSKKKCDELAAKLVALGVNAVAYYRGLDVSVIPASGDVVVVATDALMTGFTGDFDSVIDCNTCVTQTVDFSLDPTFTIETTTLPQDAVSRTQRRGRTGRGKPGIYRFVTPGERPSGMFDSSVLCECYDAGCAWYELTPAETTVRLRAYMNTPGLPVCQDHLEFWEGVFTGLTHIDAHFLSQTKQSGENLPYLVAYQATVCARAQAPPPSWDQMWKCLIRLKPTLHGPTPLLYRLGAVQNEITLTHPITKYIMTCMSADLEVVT

[3] = molecular target: Human immunodeficiency virus type 1 reverse transcriptase (Human immunodeficiency virus 1, UniProt Q72547); experiment: Inhibition of HIV reverse transcriptase
[4] = molecular target: DNA polymerase beta (Homo sapiens, UniProt P06746); experiment: Inhibition of human polymerase beta
[5] = test system: Vero; experiment: Cytotoxicity against Vero cell line; assay type: functional, cell-based; details: Chlorocebus sabaeus
Summary of the method: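 Cytotoxicity read by MTS assay on actively growing cells: Vero cells for line 1, clone A cells for line 2. IC50 was determined in each assay.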

[6] = Permeability from apical to basolateral side of the Caco-2 cell; assay type: ADME, cell-based; details: human, read-out: permeability
[7] = Permeability at pH 7.4 by PAMPA assay; assay type: ADME; details: read-out: permeability

Sequence of RNA-directed RNA polymerase (O39930 whole entry): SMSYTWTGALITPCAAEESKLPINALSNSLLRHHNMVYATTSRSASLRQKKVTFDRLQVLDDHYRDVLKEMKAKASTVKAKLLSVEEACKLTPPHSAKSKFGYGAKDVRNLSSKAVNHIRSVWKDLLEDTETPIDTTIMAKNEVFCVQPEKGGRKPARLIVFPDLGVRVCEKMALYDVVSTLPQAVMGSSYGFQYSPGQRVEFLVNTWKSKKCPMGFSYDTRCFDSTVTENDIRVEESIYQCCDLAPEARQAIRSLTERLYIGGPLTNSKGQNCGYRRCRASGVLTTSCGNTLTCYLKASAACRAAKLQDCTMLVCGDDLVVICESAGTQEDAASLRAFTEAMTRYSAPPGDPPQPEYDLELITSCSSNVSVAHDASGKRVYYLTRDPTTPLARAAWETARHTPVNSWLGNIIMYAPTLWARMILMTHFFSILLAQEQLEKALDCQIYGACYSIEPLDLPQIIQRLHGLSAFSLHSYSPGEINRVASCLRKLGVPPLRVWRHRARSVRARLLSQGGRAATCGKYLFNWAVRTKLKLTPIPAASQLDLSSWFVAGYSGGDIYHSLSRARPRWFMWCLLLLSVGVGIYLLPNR

| SMILES | IC50 [1] | further results |
| --- | --- | --- |
| O=C(O)[C@@H]1CCCN1S(=O)(=O)c1cc(Cl)cc(Cl)c1 | > 20000 nM |  |
| Cc1cc(NC(=O)c2ccccc2)c(S(=O)(=O)N2CCC[C@H]2C(=O)O)cc1Cl | > 20000 nM |  |
| Nc1ccccc1S(=O)(=O)N1CCC[C@H]1C(=O)O | > 20000 nM |  |
| Cc1cc(S(=O)(=O)N2CCC[C@H]2C(=O)O)c(N)cc1Cl |  | IC50 [2]: > 75000 nM; IC50 [3]: > 100000 nM; IC50 [4]: > 100000 nM |
| O=S(=O)(c1cc(Cl)cc(Cl)c1O)N1CCC[C@H]1c1nn[nH]n1 | 560 nM |  |
| CC(=O)Nc1cc(C)c(Cl)cc1S(=O)(=O)N1CCC[C@H]1C(=O)O | > 20000 nM |  |
| COC(=O)[C@@H]1CCCN1S(=O)(=O)c1cc(Cl)cc(Cl)c1O | > 20000 nM |  |
| O=S(=O)(c1cc(Cl)cc(Cl)c1O)N1CCCC1 | 4800 nM |  |
| N#C[C@@H]1CCCN1S(=O)(=O)c1cc(Cl)cc(Cl)c1O | 1400 nM |  |
| O=C(O)C1CSCN1S(=O)(=O)c1cc(Cl)cc(Cl)c1O (single isomer, unassigned; 33) | 240 nM |  |

Now from value to molecule, other results behind:

| IC50 [1] | SMILES | further results |
| --- | --- | --- |
| 2100 nM | O=C(O)[C@@H]1CCCN1S(=O)(=O)c1cc(F)cc(Cl)c1O |  |
| 770 nM | O=C(O)[C@@H]1CCCN1S(=O)(=O)c1cc(Cl)cc(Cl)c1O |  |
| 5950 nM | Cc1cc(N)c(S(=O)(=O)N2CCC[C@H]2C(=O)O)cc1Cl |  |
| 2000 nM | O=C(O)[C@@H]1CCCCN1S(=O)(=O)c1cc(Cl)cc(Cl)c1O |  |
| 7100 nM | O=C(O)[C@H]1CCCCN1S(=O)(=O)c1cc(Cl)cc(Cl)c1O |  |
| 260 nM | O=C(O)[C@@H]1CCCN1S(=O)(=O)c1cc(Cl)cc(Br)c1O |  |
| 80 nM | O=C(O)[C@@H]1CCCN1S(=O)(=O)c1cc(Cl)c(Cl)c(Cl)c1O | IC50 [5]: > 100000 nM; Papp A→B [6]: 0.4 ×10⁻⁶ cm/s; Papp [7]: 0.02 ×10⁻⁶ cm/s |
| 7900 nM | O=C(O)[C@H]1CCCN1S(=O)(=O)c1cc(Cl)cc(Cl)c1O |  |
| 1700 nM | O=C(O)C1CSCN1S(=O)(=O)c1cc(Cl)cc(Cl)c1O (single isomer, unassigned; 34) |  |
